Activity calls are given as the source filed them. The rule behind the calls is not given here.
Assays:
[1] = target: AP2-associated protein kinase 1 (Homo sapiens) (UniProt Q2M2I8); assay: Inhibition of AAK1 (unknown origin) at 10 uM by Ambit Kinomescan binding assay
[2] = target: Insulin receptor (Homo sapiens) (UniProt P06213); assay: Inhibition of INSR (unknown origin) at 10 uM by Ambit Kinomescan binding assay relative to control
[3] = target: MAP kinase-interacting serine/threonine-protein kinase 2 (Homo sapiens) (UniProt Q9HBH9); assay: Inhibition of MKNK2 (unknown origin) at 10 uM by Ambit Kinomescan binding assay relative to control
Sequence of MAP kinase-interacting serine/threonine-protein kinase 2 (Homo sapiens) (Q9HBH9 whole entry, looked up): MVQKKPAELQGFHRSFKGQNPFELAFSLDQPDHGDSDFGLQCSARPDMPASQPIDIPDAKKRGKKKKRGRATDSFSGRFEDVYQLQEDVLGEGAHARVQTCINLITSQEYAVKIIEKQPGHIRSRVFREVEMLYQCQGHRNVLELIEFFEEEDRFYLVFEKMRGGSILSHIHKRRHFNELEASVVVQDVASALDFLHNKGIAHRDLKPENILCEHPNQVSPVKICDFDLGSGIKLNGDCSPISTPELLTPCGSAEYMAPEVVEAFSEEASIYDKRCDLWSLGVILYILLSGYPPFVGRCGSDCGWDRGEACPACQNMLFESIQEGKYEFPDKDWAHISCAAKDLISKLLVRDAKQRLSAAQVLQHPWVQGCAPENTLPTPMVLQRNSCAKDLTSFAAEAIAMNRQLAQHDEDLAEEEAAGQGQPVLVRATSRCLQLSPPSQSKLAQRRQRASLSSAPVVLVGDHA

[4] = target: T1, Serine/threonine-protein kinase D1 (Homo sapiens) (UniProt Q15139); assay: Inhibition of PRKD1 (unknown origin) at 10 uM by Ambit Kinomescan binding assay
T1 sequence (whole entry): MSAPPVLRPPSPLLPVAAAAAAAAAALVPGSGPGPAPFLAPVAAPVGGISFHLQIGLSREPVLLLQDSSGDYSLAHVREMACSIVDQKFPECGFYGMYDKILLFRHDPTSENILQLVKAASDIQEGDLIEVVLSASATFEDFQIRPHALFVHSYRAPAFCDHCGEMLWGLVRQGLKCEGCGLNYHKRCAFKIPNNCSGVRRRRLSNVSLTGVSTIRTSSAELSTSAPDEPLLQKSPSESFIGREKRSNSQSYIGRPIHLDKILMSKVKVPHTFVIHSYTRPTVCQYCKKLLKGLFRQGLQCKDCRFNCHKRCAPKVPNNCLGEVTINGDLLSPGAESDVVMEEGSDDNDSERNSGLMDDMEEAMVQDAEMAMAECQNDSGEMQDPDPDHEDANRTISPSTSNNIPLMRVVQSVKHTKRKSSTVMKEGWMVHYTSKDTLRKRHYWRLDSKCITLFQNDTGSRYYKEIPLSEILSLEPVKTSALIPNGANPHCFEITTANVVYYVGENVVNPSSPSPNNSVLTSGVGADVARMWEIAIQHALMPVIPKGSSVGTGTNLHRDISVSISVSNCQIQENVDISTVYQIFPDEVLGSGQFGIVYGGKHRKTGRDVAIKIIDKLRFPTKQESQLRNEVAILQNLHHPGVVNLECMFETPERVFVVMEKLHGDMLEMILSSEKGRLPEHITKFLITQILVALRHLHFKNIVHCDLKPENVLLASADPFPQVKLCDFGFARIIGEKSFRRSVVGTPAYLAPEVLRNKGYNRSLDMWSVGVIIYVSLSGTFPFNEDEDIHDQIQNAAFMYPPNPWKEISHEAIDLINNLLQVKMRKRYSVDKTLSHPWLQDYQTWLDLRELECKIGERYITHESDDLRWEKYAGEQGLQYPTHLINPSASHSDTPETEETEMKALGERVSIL

[5] = target: Ribosomal protein S6 kinase alpha-5 (Homo sapiens) (UniProt O75582); assay: Inhibition of C-terminal RPS6KA5 kinase domain 2 (unknown origin) at 10 uM by Ambit Kinomescan binding assay
[6] = target: Serine/threonine-protein kinase 32C (Homo sapiens) (UniProt Q86UX6); assay: Inhibition of YANK3 (unknown origin) at 10 uM by Ambit Kinomescan binding assay
Sequence of Serine/threonine-protein kinase 32C (Homo sapiens) (Q86UX6 whole entry): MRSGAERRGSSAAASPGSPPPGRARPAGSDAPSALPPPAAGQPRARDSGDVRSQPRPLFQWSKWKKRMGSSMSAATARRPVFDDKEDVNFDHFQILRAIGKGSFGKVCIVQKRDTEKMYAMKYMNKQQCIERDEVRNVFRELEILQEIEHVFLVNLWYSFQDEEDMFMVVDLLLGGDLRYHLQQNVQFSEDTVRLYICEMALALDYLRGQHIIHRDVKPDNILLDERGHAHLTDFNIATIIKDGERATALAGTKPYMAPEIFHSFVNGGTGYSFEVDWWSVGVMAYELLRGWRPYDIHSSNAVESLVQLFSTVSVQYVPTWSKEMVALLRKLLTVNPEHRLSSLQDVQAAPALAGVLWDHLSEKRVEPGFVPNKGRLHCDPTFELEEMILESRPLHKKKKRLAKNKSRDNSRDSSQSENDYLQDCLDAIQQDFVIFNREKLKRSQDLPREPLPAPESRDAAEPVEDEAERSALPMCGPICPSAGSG

[7] = target: Microtubule-associated serine/threonine-protein kinase 3 (Homo sapiens) (UniProt O60307); assay: Inhibition of MAST3 Lys2 labeling site in human A-375 cells at 0.05 uM by KiNativ Profiling analysis relative to control; format: cell-based
Sequence of Microtubule-associated serine/threonine-protein kinase 3 (Homo sapiens) (O60307 whole entry): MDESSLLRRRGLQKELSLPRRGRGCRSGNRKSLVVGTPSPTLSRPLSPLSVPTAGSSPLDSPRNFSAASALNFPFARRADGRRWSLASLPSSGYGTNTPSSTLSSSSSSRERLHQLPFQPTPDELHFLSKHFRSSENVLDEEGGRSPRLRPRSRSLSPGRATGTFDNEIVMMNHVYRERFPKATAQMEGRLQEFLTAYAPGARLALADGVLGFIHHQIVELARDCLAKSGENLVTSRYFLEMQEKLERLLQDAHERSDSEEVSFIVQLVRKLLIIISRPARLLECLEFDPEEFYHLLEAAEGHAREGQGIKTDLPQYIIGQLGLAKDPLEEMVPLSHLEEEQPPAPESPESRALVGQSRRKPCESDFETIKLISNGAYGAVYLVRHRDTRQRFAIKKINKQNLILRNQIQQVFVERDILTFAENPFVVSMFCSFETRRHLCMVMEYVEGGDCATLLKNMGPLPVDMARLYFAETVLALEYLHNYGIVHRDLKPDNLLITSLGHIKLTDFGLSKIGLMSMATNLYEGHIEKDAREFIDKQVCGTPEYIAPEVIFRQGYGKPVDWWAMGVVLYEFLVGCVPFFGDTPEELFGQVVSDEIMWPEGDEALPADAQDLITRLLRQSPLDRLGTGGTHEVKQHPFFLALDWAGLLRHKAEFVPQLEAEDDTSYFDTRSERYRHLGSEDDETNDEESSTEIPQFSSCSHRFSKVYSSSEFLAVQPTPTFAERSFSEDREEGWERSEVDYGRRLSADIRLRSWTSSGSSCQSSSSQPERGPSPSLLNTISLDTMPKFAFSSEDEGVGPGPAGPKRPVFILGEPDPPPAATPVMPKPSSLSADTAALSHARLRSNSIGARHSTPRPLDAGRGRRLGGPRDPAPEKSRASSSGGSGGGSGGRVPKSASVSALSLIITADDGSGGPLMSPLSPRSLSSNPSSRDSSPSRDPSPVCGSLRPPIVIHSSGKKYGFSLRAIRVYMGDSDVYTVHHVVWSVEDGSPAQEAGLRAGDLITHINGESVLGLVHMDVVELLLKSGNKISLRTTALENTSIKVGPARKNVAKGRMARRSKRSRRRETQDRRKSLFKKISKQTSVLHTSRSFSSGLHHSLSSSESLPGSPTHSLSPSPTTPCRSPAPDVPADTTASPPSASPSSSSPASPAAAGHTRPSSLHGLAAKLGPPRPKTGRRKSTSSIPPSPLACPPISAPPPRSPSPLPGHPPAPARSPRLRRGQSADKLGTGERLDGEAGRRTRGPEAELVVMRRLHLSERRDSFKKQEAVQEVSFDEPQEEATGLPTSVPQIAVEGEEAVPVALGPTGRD

[8] = Inhibition of TLK1/2 K2 labeling site in human Huh-7 cells at 10 uM by KiNativ Profiling analysis relative to control; details: condition cancer
[9] = target: Calcium/calmodulin-dependent protein kinase type II subunit delta (Homo sapiens) (UniProt Q13557); assay: Inhibition of CAMK2d K1 labeling site harbouring IPTGQEYAAKIINTKK in human Huh-7 cells at 1 uM by KiNativ Profiling analysis relative to control; format: cell-based
Sequence of Calcium/calmodulin-dependent protein kinase type II subunit delta (Homo sapiens) (Q13557 whole entry): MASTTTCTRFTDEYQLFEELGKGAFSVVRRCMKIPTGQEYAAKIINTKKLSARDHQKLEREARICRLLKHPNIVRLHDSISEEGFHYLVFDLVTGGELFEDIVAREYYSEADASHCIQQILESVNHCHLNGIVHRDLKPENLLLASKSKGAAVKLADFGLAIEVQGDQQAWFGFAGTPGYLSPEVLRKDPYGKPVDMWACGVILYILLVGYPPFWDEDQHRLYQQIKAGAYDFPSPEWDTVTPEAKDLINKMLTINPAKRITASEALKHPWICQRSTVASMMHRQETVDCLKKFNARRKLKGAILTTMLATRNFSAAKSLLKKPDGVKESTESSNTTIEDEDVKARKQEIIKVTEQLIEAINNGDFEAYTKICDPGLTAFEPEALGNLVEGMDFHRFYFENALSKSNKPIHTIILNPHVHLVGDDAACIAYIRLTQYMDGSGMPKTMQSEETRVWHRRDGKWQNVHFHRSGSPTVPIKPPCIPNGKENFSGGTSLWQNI

[10] = target: 5'-AMP-activated protein kinase catalytic subunit alpha-1 (Homo sapiens) (UniProt Q13131); assay: Inhibition of AMPK-alpha1 (unknown origin) at 1 uM by Ambit Kinomescan binding assay relative to control
[11] = target: Mitogen-activated protein kinase kinase kinase kinase 4 (Homo sapiens, UniProt O95819); assay: Inhibition of MAP4K4 (unknown origin) at 1 uM by Ambit Kinomescan binding assay relative to control
Sequence of Mitogen-activated protein kinase kinase kinase kinase 4 (O95819 2-1239 limits assumed): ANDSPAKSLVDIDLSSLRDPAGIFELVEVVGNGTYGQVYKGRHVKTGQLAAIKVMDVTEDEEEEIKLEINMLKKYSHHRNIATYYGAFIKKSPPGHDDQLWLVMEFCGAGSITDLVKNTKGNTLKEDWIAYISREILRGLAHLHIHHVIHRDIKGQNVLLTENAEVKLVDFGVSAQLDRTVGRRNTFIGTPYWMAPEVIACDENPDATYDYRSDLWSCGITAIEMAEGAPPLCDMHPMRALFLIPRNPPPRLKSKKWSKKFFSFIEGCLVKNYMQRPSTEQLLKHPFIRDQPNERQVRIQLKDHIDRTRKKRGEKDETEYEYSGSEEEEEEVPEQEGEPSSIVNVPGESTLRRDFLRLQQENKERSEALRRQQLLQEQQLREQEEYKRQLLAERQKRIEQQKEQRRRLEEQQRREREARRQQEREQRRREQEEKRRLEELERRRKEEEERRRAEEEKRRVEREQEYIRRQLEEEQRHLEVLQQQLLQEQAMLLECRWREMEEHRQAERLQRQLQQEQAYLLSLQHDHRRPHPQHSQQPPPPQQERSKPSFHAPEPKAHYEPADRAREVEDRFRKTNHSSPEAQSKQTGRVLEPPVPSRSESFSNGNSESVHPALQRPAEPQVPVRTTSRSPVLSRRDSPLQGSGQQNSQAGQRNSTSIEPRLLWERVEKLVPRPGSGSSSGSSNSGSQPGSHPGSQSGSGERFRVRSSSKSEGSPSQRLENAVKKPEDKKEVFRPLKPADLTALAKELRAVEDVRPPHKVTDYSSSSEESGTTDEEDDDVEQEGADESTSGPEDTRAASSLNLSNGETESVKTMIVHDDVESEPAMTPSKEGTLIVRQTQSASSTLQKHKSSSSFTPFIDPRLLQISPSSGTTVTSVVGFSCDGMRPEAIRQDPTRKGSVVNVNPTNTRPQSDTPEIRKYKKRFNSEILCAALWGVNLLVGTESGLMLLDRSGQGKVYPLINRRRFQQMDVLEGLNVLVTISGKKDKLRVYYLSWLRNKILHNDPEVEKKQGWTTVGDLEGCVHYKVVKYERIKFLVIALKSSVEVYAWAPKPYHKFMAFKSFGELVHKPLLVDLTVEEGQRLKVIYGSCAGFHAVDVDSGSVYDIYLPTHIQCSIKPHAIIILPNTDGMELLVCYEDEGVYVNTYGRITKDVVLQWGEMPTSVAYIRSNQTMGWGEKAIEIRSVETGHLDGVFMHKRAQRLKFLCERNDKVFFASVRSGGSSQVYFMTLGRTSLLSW

[12] = target: Serine/threonine-protein kinase PknB (Mycobacterium tuberculosis) (UniProt P9WI81); assay: Inhibition of Mycobacterium tuberculosis PKNB at 1 uM by Ambit Kinomescan binding assay relative to control
Method in brief: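 In vitro ATP-site competition binding assay against a panel of over 420 kinases (KinomeScan), with compound tested at 10 or 1 μM.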

[13] = target: Serine/threonine-protein kinase 17B (Homo sapiens) (UniProt O94768); assay: Inhibition of DRAK2 (unknown origin) at 1 uM by Ambit Kinomescan binding assay relative to control; values are per cent of control
[14] = test system: Receptor-type tyrosine-protein kinase FLT3 (Homo sapiens), P36888 [R834Q]; assay: Inhibition of FLT3 R834Q mutant (unknown origin) at 1 uM by Ambit Kinomescan binding assay relative to control; values are per cent of control
[15] = target: Cyclin-dependent kinase 2 (Homo sapiens) (UniProt P24941); assay: Inhibition of CDK2 Lys1 labeling site in human Huh-7 cell lysate at 1 uM by KiNativ Profiling analysis relative to control; format: subcellular
[16] = target: 5'-AMP-activated protein kinase catalytic subunit alpha-2 (Homo sapiens) (UniProt P54646); assay: Inhibition of AMPKa2 Lys1 labeling site in human Huh-7 cells at 1 uM by KiNativ Profiling analysis relative to control; format: cell-based
Sequence of 5'-AMP-activated protein kinase catalytic subunit alpha-2 (Homo sapiens) (P54646 whole entry, looked up): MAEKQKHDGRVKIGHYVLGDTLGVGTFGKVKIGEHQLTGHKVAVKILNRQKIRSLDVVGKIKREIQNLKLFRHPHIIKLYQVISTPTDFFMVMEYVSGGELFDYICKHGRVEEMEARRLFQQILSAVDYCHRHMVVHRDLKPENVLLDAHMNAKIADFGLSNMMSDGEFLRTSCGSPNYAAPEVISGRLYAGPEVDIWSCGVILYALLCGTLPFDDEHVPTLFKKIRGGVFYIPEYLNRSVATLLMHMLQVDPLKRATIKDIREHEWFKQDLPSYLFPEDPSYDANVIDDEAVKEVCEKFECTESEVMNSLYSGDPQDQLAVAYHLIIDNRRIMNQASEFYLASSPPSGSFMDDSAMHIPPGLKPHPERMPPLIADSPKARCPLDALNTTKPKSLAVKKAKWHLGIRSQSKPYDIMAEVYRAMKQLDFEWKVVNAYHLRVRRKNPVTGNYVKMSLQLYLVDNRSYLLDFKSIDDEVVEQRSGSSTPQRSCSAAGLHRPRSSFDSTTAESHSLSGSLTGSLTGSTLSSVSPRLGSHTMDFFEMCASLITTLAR

[17] = target: Cyclin-dependent kinase 5 (Homo sapiens) (UniProt Q00535); assay: Inhibition of CDK5 Lys2 labeling site harbouring NVLHRDLKPQNLLINR in human Huh-7 cells at 1 uM by KiNativ Profiling analysis relative to control; format: cell-based
Sequence of Cyclin-dependent kinase 5 (Homo sapiens) (Q00535 whole entry, looked up): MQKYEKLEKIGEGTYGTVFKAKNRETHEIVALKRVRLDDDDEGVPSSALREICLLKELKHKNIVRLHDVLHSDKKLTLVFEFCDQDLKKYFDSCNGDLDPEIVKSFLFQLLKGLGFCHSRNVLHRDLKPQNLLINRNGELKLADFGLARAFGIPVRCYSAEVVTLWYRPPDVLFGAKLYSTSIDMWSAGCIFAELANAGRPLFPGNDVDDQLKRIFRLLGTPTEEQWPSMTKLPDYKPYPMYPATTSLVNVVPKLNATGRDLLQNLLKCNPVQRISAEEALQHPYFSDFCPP

[18] = target: Epidermal growth factor receptor (Homo sapiens) (UniProt P00533); assay: Inhibition of EGFR Lys1 labeling site harbouring GLWIPEGEKVKIPVAIKELR in human Huh-7 cells at 1 uM by KiNativ Profiling analysis relative to control; format: cell-based
[19] = target: Ribosomal protein S6 kinase alpha-4 (Homo sapiens) (UniProt O75676); assay: Inhibition of MSK2 domain1 ATP Loop labeling site in human Huh-7 cells at 1 uM by KiNativ Profiling analysis relative to control; format: cell-based

CCN1CCN(Cc2ccc(NC(=O)c3ccc(C)c(Oc4ccnc5[nH]ccc45)c3)cc2C(F)(F)F)CC1
inhibition [1]: inactive
inhibition [2]: 30%
inhibition [3]: inactive
inhibition [4]: inactive
inhibition [5]: inactive
inhibition [6]: inactive
inhibition [7]: -3.3%
inhibition at 10 µM [8]: -23.9%
inhibition [9]: 4.4%

CCN1CCN(Cc2ccc(NC(=O)c3ccc(C)c(/C=C/c4cnc5[nH]ccc5c4OC)c3)cc2C(F)(F)F)CC1
inhibition [10]: 25%
inhibition [11]: 1.8%
inhibition [12]: 84%
residual activity [13]: 16%
residual activity [14]: 7.4%

CNc1cc(Oc2cc(C(=O)Nc3cc(N4CCN(C)CC4)cc(C(F)(F)F)c3)ccc2C)ncn1
inhibition [15]: 17.7%
inhibition [16]: -7.5%
inhibition [17]: 1.1%
inhibition [18]: -5.2%
inhibition [19]: 11.5%

Reference: ChEMBL document CHEMBL5696442, “Discovery of type II inhibitors of TGFβ-activated kinase 1 (TAK1) and mitogen-activated protein kinase kinase kinase kinase 2 (MAP4K2)” (J Med Chem, 2015)
